B1: tRNA (parent)
chain: CUCUCGGUAGCCAAGUUGGUUUAAGGCGCAAGACUUUAAUUUAUCACUACGAAAUCUUGAGAUCGGGCGUUCGACUCGCCCCCGGGAGAUUUUUUCCUCGAGCAA

Variants at the floor of the assay were thinned out.

In the series the parent is B1. The series is described as follows: nonsense suppression (GFP-seq) (ratio to wild type); higher = more function; SUP4oc tRNA, yeast GFP reporter sort-seq. The gist of the method:
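Sorted GFP/RFP bins of yeast were each Illumina-sequenced with a phred ≥30 cutoff; the cells held a genome-integrated ochre-suppressor tRNA variant from a library with ~3% random mutations, a galactose-driven GFP ochre reporter, and RFP. Culture was in raffinose/galactose medium containing 80 mg/L adenine. Nonsense suppression, termed GFPSEQ, is the median GFP/RFP of the bins weighted by each variant's estimated cell share per bin, relative to the unmutated parent tRNA, for variants reaching ≥100 reads and ≥30 cells.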
Consider CUCUCGGUAGCCAAGUUGGUUUAAGGCGCAAGACUUUAAUUUAUCACUACGAAAUCUUGAGAUCCGGCGUUCGACACGCCCCCGGGAGAUUUUUUCCUCGAGCAA, for which the nonsense suppression was no more than 0.026. The same measure for CUCUCGGUAGCCAAGUUGGUUUAAGGCGCAAGACUUUAAUUUAUCACUACGAAAUCUUGAGAUUGGGCGUUCGACUCGCCACCGGGAGAUUUUUUCCUCGAGCAA: no more than 0.026.

CUCUCGGUAGCCAAGUUGGUUUAAGGCGCAAGACUUUAAUUUAUCACUACGAAAUCUUGAGAUGGGGCGUUCGACUCGCCCCCGCGAGAUUUUUUCCUCGAGCAA: the nonsense suppression is no more than 0.026. The same measure for CUCUCGGUAGCCAAGUUGGUUUAAGGCGCAAGACUUUAAUUUAUCACUACGAAAUCUUGAGAUCGUGAGUUCGACUCGCCCCCGGAAGAUUUUUUCCUCGAGCAA: no more than 0.026; for CUCUCGGUAGCCAAGUUGGUUUAAGGCGCAAGACUUUAAUUUAUCACUACGAAAUCUUGAGAUCGGGAGUUCGACUAGCCCCCGGGAGAUUUUUUCCUCGAGCAA: no more than 0.026. With CUCUCGGUAGCCAAGUUGGUUUAAGGCGCAAGACUUUAAUUUAUCACUACGAAAUCUUGAGAUCGGACGUUCGACUCGCCCCCGUGAGAUUUUUUCCUCGAGCAA the figure was 0.0862; with CUCUCGGUAGCCAAGUUGGUUUAAGGCGCAAGACUUUAAUUUAUCACUACGAAAUCUUGAGAUCAGGCGUUCCACUCGCCCCCGGGAGAUUUUUUCCUCGAGCAA, no more than 0.026; with CUCUCGGUAGCCAAGUUGGUUUAAGGCGCAAGACUUUAAUUUAUCACUACGAAAUCUUGAGAUCGAGCGUUCAACUCGCCCCCGGGAGAUUUUUUCCUCGAGCAA, 0.182. The same measure for CUCUCGGUAGCCAAGUUGGUUUAAGGCGCAAGACUUUAAUUUAUCACUACGAAAUCUUGAGAUCGAGCGUUGGACUCGCCCCCGGGAGAUUUUUUCCUCGAGCAA: no more than 0.026; for CUCUCGGUAGCCAAGUUGGUUUAAGGCGCAAGACUUUAAUUUAUCACUACGAAAUCUUGAGAUCGGGUGUUCGACUCGCCCCCGCGAGAUUUUUUCCUCGAGCAA: no more than 0.026; for CUCUCGGUAGCCAAGUUGGUUUAAGGCGCAAGACUUUAAUUUAUCACUACGAAAUCUUGAGAUCGGACGUUCGACUCGCUCCCGGGAGAUUUUUUCCUCGAGCAA: 0.0261. For CUCUCGGUAGCCAAGUUGGUUUAAGGCGCAAGACUUUAAUUUAUCACUACGAAAUCUUGAGAUCCGGCGUUCGACUCGCCCCCGGGAAAUUUUUUCCUCGAGCAA, the nonsense suppression is no more than 0.026. The same measure for CUCUCGGUAGCCAAGUUGGUUUAAGGCGCAAGACUUUAAUUUAUCACUACGAAAUCUUGAGAUCGGUCGUUCGACUCGGCCCCGGGAGAUUUUUUCCUCGAGCAA: 0.768.

In the case of CUCUCGGUAGCCAAGUUGGUUUAAGGCGCAAGACUUUAAUUUAUCACUACGAAAUCUUGAGAUCGGACGUUCGUCUCGCCCCCGGGAGAUUUUUUCCUCGAGCAA, the nonsense suppression came to 0.0276. The same measure for CUCUCGGUAGCCAAGUUGGUUUAAGGCGCAAGACUUUAAUUUAUCACUACGAAAUCUUGAGAUCGGACGUUCGACACGCCCCCGUGAGAUUUUUUCCUCGAGCAA: no more than 0.026; for CUCUCGGUAGCCAAGUUGGUUUAAGGCGCAAGACUUUAAUUUAUCACUACGAAAUCUUGAGAUCGCGCGUUCGACUCGCCCCCGAGAGAUUUUUUCCUCGAGCAA: no more than 0.026; for CUCUCGGUAGCCAAGUUGGUUUAAGGCGCAAGACUUUAAUUUAUCACUACGAAAUCUUGAGAUCGGGGAUUCGACUCGCCCCCGGGAGAUUUUUUCCUCGAGCAA: no more than 0.026. The same measure for CUCUCGGUAGCCAAGUUGGUUUAAGGCGCAAGACUUUAAUUUAUCACUACGAAAUCUUGAGAUCGGGUGUUCGACUCGCCCCCGGGAGAUUUUUUCCUCGAGCAA: 1.05. In the case of CUCUCGGUAGCCAAGUUGGUUUAAGGCGCAAGACUUUAAUUUAUCACUACGAAAUCUUGAGAUGGGGCGCUCGACUCGCCCCCUGGAGAUUUUUUCCUCGAGCAA, the nonsense suppression is no more than 0.026. The same measure for CUCUCGGUAGCCAAGUUGGUUUAAGGCGCAAGACUUUAAUUUAUCACUACGAAAUCUUGAGAUCGGACGUUCGACGCACCCCCGGGAGAUUUUUUCCUCGAGCAA: no more than 0.026. The same measure for CUCUCGGUAGCCAAGUUGGUUUAAGGCGCAAGACUUUAAUUUAUCACUACGAAAUCUUGAGAUCGAGCGUUCGAAUCGCCCCCGGGAGAUUUUUUCCUCGAGCAA: 1.18; for CUCUCGGUAGCCAAGUUGGUUUAAGGCGCAAGACUUUAAUUUAUCACUACGAAAUCUUGAGAUCGAGCGUUCGAUUCGCCCCCGGGAGAUUUUUUCCUCGAGCAA: 0.368; for CUCUCGGUAGCCAAGUUGGUUUAAGGCGCAAGACUUUAAUUUAUCACUACGAAAUCUUGAGAUCGGACGUUCGACUCGCCCCCGGGAGAUUUUUUCCUCGAGCAA: 0.188. With CUCUCGGUAGCCAAGUUGGUUUAAGGCGCAAGACUUUAAUUUAUCACUACGAAAUCUUGAGAUCGGCCGUUCGACUCGCCACCGGGAGAUUUUUUCCUCGAGCAA the figure was no more than 0.026; with CUCUCGGUAGCCAAGUUGGUUUAAGGCGCAAGACUUUAAUUUAUCACUACGAAAUCUUGAGAUGGUGCGUUCGACUCGCCCCCGGGGGAUUUUUUCCUCGAGCAA, no more than 0.026. For CUCUCGGUAGCCAAGUUGGUUUAAGGCGCAAGACUUUAAUUUAUCACUACGAAAUCUUGAGAUCGGCCGGUCGACUCGCCCCCGGGAGAUUUUUUCCUCGAGCAA, the nonsense suppression was no more than 0.026.

On to CUCUCGGUAGCCAAGUUGGUUUAAGGCGCAAGACUUUAAUUUAUCACUACGAAAUCUUGAGAUCGCGCGUUCGACUCACCCCCGGGAGAUUUUUUCCUCGAGCAA, for which the nonsense suppression came out at 0.0452. The same measure for CUCUCGGUAGCCAAGUUGGUUUAAGGCGCAAGACUUUAAUUUAUCACUACGAAAUCUUGAGAUCUGGCGUUCGACUCGCCCCCGAGAGAUUUUUUCCUCGAGCAA: no more than 0.026; for CUCUCGGUAGCCAAGUUGGUUUAAGGCGCAAGACUUUAAUUUAUCACUACGAAAUCUUGAGAUCAGGCGUUCGAAUCGCCCCCGGGAGAUUUUUUCCUCGAGCAA: 0.109.

In the case of CUCUCGGUAGCCAAGUUGGUUUAAGGCGCAAGACUUUAAUUUAUCACUACGAAAUCUUGAGAUCGGACGUUCGACUCGCCCCCUGGAGAUUUUUUCCUCGAGCAA, the nonsense suppression worked out at 0.0504.

CUCUCGGUAGCCAAGUUGGUUUAAGGCGCAAGACUUUAAUUUAUCACUACGAAAUCUUGAGAUCGGACGUUCGAGUCGCCCCCGGGAGAUUUUUUCCUCGAGCAA: the nonsense suppression stood at 0.194. The same measure for CUCUCGGUAGCCAAGUUGGUUUAAGGCGCAAGACUUUAAUUUAUCACUACGAAAUCUUGAGAUCGGGAGUUCGAAUCGCCCCCGGGAGAUUUUUUCCUCGAGCAA: 0.0286. With CUCUCGGUAGCCAAGUUGGUUUAAGGCGCAAGACUUUAAUUUAUCACUACGAAAUCUUGAGAUCCCGCGUUCGACCCGCCCCCGGGAGAUUUUUUCCUCGAGCAA, the nonsense suppression came out at 0.793. The same measure for CUCUCGGUAGCCAAGUUGGUUUAAGGCGCAAGACUUUAAUUUAUCACUACGAAAUCUUGAGAUCUGGCGUUCGACUCGCCCCCGGAAGAUUUUUUCCUCGAGCAA: no more than 0.026; for CUCUCGGUAGCCAAGUUGGUUUAAGGCGCAAGACUUUAAUUUAUCACUACGAAAUCUUGAGAUCGGCCGUUCGACUCGCCCCAGGGAGAUUUUUUCCUCGAGCAA: no more than 0.026. Consider CUCUCGGUAGCCAAGUUGGUUUAAGGCGCAAGACUUUAAUUUAUCACUACGAAAUCUUGAGAUCGGCCGUUCGACUCGGCCCCGGGAGAUUUUUUCCUCGAGCAA, for which the nonsense suppression was determined as 1.03. The same measure for CUCUCGGUAGCCAAGUUGGUUUAAGGCGCAAGACUUUAAUUUAUCACUACGAAAUCUUGAGAUCGAGCGUUCGACUCACCCCCGGGAGAUUUUUUCCUCGAGCAA: 0.0402; for CUCUCGGUAGCCAAGUUGGUUUAAGGCGCAAGACUUUAAUUUAUCACUACGAAAUCUUGAGAUCGGGGGCUCGACUCGCCCCCGGGAGAUUUUUUCCUCGAGCAA: no more than 0.026; for CUCUCGGUAGCCAAGUUGGUUUAAGGCGCAAGACUUUAAUUUAUCACUACGAAAUCUUGAGAUCGGACGUUCGAAUCGACCCCGGGAGAUUUUUUCCUCGAGCAA: 0.203. The same measure for CUCUCGGUAGCCAAGUUGGUUUAAGGCGCAAGACUUUAAUUUAUCACUACGAAAUCUUGAGAUCGCGCGUUCGACUCGCCCUCGGGAGAUUUUUUCCUCGAGCAA: no more than 0.026; for CUCUCGGUAGCCAAGUUGGUUUAAGGCGCAAGACUUUAAUUUAUCACUACGAAAUCUUGAGAUCGGACGUUCGACUCUCCCCCGGGAGAUUUUUUCCUCGAGCAA: 0.0411. With CUCUCGGUAGCCAAGUUGGUUUAAGGCGCAAGACUUUAAUUUAUCACUACGAAAUCUUGAGAUCGAGCGUUCGACCCGCCUCCGGGAGAUUUUUUCCUCGAGCAA the figure was no more than 0.026.

Regarding CUCUCGGUAGCCAAGUUGGUUUAAGGCGCAAGACUUUAAUUUAUCACUACGAAAUCUUGAGAUCGCGCCUUCCACUCGCCCCCCGGAGAUUUUUUCCUCGAGCAA, the nonsense suppression was no more than 0.026. The same measure for CUCUCGGUAGCCAAGUUGGUUUAAGGCGCAAGACUUUAAUUUAUCACUACGAAAUCUUGAGAUCGGGUGUUCGACUCGCCCCGGGGAGAUUUUUUCCUCGAGCAA: no more than 0.026.

For CUCUCGGUAGCCAAGUUGGUUUAAGGCGCAAGACUUUAAUUUAUCACUACGAAAUCUUGAGAUCGUGCGUUCGACUCGACCCCGGGAGAUUUUUUCCUCGAGCAA, the nonsense suppression is no more than 0.026. The same measure for CUCUCGGUAGCCAAGUUGGUUUAAGGCGCAAGACUUUAAUUUAUCACUACGAAAUCUUGAGAUCUGGCGUUCGACUCGCCCCCUGGAGAUUUUUUCCUCGAGCAA: no more than 0.026; for CUCUCGGUAGCCAAGUUGGUUUAAGGCGCAAGACUUUAAUUUAUCACUACGAAAUCUUGAGAUUGGGCGUGCGACUCGCCCCCGGGAGAUUUUUUCCUCGAGCAA: no more than 0.026. The same measure for CUCUCGGUAGCCAAGUUGGUUUAAGGCGCAAGACUUUAAUUUAUCACUACGAAAUCUUGAGAUCGAACGUUCGACUCGCCCCCGGCAGAUUUUUUCCUCGAGCAA: no more than 0.026; for CUCUCGGUAGCCAAGUUGGUUUAAGGCGCAAGACUUUAAUUUAUCACUACGAAAUCUUGAGAUCUGACGUUCGACUCGCCCCCGGGAGAUUUUUUCCUCGAGCAA: no more than 0.026.

CUCUCGGUAGCCAAGUUGGUUUAAGGCGCAAGACUUUAAUUUAUCACUACGAAAUCUUGAGAUCAGGCGUUCGACUCACCCCCGGGAGAUUUUUUCCUCGAGCAA: the nonsense suppression stood at 0.0493.

As to CUCUCGGUAGCCAAGUUGGUUUAAGGCGCAAGACUUUAAUUUAUCACUACGAAAUCUUGAGAUCAGGCGUUCGACUCCCCCCCGGGAGAUUUUUUCCUCGAGCAA, the nonsense suppression was no more than 0.026. With CUCUCGGUAGCCAAGUUGGUUUAAGGCGCAAGACUUUAAUUUAUCACUACGAAAUCUUGAGAUCGGACGUCCGACUCGCCCCCGGGAGCUUUUUUCCUCGAGCAA the figure was no more than 0.026; with CUCUCGGUAGCCAAGUUGGUUUAAGGCGCAAGACUUUAAUUUAUCACUACGAAAUCUUGAGAUCGUGCGUUCGAAUCGCCCCCGGGAGAUUUUUUCCUCGAGCAA, 0.704; with CUCUCGGUAGCCAAGUUGGUUUAAGGCGCAAGACUUUAAUUUAUCACUACGAAAUCUUGAGAUCCGGCGUUCGACUCGCCGCCGGGAGAUUUUUUCCUCGAGCAA, 1.06.
